From the RNAGym collection of RNA variant scans (doi:10.1126/science.aae0568)
This sample holds only a part of the variants without activity.

B1: tRNA (parent)
chain: GUUCCGUUGGCGUAAUGGUAACGCGUCUCCCUCCUAAGGAGAAGACUGCGGGUUCGAGUCCCGUACGGAACG

Variants of: B1
Assay: yeast fitness relative to wild type (ratio to wild type); higher = fitter; tRNA-Arg(CCU), competitive growth, 37 C, YPD
In short: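 A pool of Saccharomyces cerevisiae strains, each with a tRNA-Arg(CCU) gene variant at the native genomic locus, was competed in YPD at 37°C for 24 hours across six parallel replicates. The variants had been chemically synthesised at a 3% per-site mutation rate over 69 sites, and gene amplicons before and after competition were read by 100-nucleotide paired-end sequencing. Darwinian fitness relative to wild type rested on changes in genotype frequencies. Genotypes required ≥ 100 starting reads, and estimates < 0.5 were set to 0.5.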
Work on G10A C30A A43C A57U yielded a yeast fitness of no more than 0.5. In the case of G9C C11U C31A A40C A43U A65G C66G, the yeast fitness is reported as no more than 0.5. Work on G10A A21C C24A yielded a yeast fitness of no more than 0.5. G10A A70G showed a yeast fitness of 0.743. Work on G10A C27G U35A A45U G67A yielded a yeast fitness of no more than 0.5. Variant G9C C11G C24U C31U U59A A70C has a yeast fitness of 0.563. G9C C34G U47C C49U showed a yeast fitness of no more than 0.5. G10A C29U C49U G56A gave a yeast fitness of 0.633. G10A C24U C27G showed a yeast fitness of no more than 0.5. G10A C33A U35C C60A gave a yeast fitness of no more than 0.5. For G10A C22G C27U G56A, the yeast fitness was no more than 0.5. With G9C G68C the yeast fitness was 0.777. In the case of G10A C31U G38C G67A, the yeast fitness is reported as no more than 0.5. With G10A A14G C34G the yeast fitness was no more than 0.5. Work on G9C C31G A69G yielded a yeast fitness of no more than 0.5. For G9C C30U A37G C55G, the yeast fitness was no more than 0.5. In the case of G9C C11U A36C, the yeast fitness is reported as no more than 0.5. In the case of G10A A42G A70C, the yeast fitness is reported as no more than 0.5. G10A C34G A40C C46G gave a yeast fitness of no more than 0.5. With G10A A15G C55U the yeast fitness was 0.591. G9C C22G C62A showed a yeast fitness of no more than 0.5. G9C U16C C30U U59A C60G gave a yeast fitness of no more than 0.5. G10A A14U A21C C29U C60A gave a yeast fitness of 0.647. For G10A C24A G44A A65U, the yeast fitness was no more than 0.5. G10A C30U C60G showed a yeast fitness of no more than 0.5. With G9C C11A A40C the yeast fitness was 0.671. With G9C U28C A42U U59G the yeast fitness was no more than 0.5. With G9C C34A C46A G56A the yeast fitness was no more than 0.5. With G10A A37U C61G C66G the yeast fitness was 0.623. G9C U26C C61A G67A gave a yeast fitness of no more than 0.5. G9C C11A U47G U59A gave a yeast fitness of no more than 0.5. G10A A20U U35C G48C C60A A69C showed a yeast fitness of no more than 0.5. Variant G10A A20U U35C G48C has a yeast fitness of 0.723. Variant G10A A45G U59C has a yeast fitness of 0.616. In the case of G9C U35C C46U, the yeast fitness is reported as 0.601. In the case of G10A C24G A40G C46G, the yeast fitness is reported as 0.556. G9C G18C C49G G63A A65U gave a yeast fitness of no more than 0.5. G9C G38C G48C gave a yeast fitness of 0.582. With G9C C33U A40G U54G C62G the yeast fitness was no more than 0.5. For G10A C31U A40C G48A, the yeast fitness was no more than 0.5. G9C G12C A14G A20C showed a yeast fitness of no more than 0.5. With G9C C22G C33A the yeast fitness was 0.598. G10A A45U C61U gave a yeast fitness of 0.536. In the case of G10A A43C A65G, the yeast fitness is reported as 0.589. With G9C U13G G38C A45G C62G the yeast fitness was no more than 0.5. In the case of G10A C30A G41C C60G A70U, the yeast fitness is reported as 0.645. For G9C C22G C62U C66A, the yeast fitness was no more than 0.5. With G9C C27U A42U C55G the yeast fitness was no more than 0.5. In the case of G9C C33A A70C, the yeast fitness is reported as 0.826. G9C C27U C33G gave a yeast fitness of no more than 0.5. With G9C C11G G12C U28C C61U the yeast fitness was 0.747. With G9C C24G C30U the yeast fitness was no more than 0.5. G10A C46G A65C showed a yeast fitness of 0.597. In the case of G9C C29G C31U C34G A42G, the yeast fitness is reported as 0.535. Work on G9C C29U A36U A65G G67A yielded a yeast fitness of no more than 0.5. G10A C11A G39C G44C G52C U53C C66G gave a yeast fitness of no more than 0.5. G9C C61G G63C gave a yeast fitness of no more than 0.5. For G10A C11G C60A G67U, the yeast fitness was 0.512. G9C C55U gave a yeast fitness of 0.635. For G9C C55A, the yeast fitness was 0.631. G9C U13A G41A C62U gave a yeast fitness of no more than 0.5. Variant G10A C29A C55G A65G has a yeast fitness of 0.649. In the case of G10A A20C C27G A40G, the yeast fitness is reported as no more than 0.5. With G9C U19C G48A C49U the yeast fitness was 0.634. Variant G9C C11G A20U C31U G38C has a yeast fitness of no more than 0.5. In the case of G10A C31U G44C A69U, the yeast fitness is reported as no more than 0.5. G9C C31G A40C gave a yeast fitness of 0.597. G10A A57C gave a yeast fitness of 0.525. In the case of G10A C11A U16G G38A A42U, the yeast fitness is reported as no more than 0.5. With G10A A20U C27U U35C G48C C60A the yeast fitness was no more than 0.5. Work on G9U C27U C29A C31A yielded a yeast fitness of no more than 0.5. With G10A C27G G63C the yeast fitness was no more than 0.5. G10A C27G G48C C62A showed a yeast fitness of no more than 0.5. For G9C U28A C46U C60A A70C, the yeast fitness was no more than 0.5. With G10A A21G U28C the yeast fitness was no more than 0.5. G10A A45C G50C G51C C55U G68A A70C showed a yeast fitness of no more than 0.5. In the case of G9C C27U G52C, the yeast fitness is reported as no more than 0.5. Variant G10A C31A G41A A45U G58C has a yeast fitness of no more than 0.5. Variant G10A A36G G48C has a yeast fitness of 0.691. G9C U26C showed a yeast fitness of 0.612. G9C U26G gave a yeast fitness of 0.684. With G9C C30U A45G the yeast fitness was no more than 0.5. G9C C24U U26G C61G showed a yeast fitness of 0.504. For G10A C11A C60A, the yeast fitness was no more than 0.5.
